{"source": "ChEMBL document CHEMBL1122512", "about": "“Investigations on the chemistry of berbanes. 10. Synthesis of raunescinone analogues with hypotensive and antihypertensive activity” (1984)", "key": {"[1]": {"system": "Rattus norvegicus", "experiment": "Systolic blood pressure was measured prior to dosing in conscious normotensive male rats at a dose of 5 mg/kg administered intraperitoneally in 5 rats", "format": "functional", "settings": "route intraperitoneal", "outline": "(§1)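 Conscious normotensive male rats (250–300 g) were restrained in Plexiglass tubes kept at 37 °C. Systolic pressure was read indirectly at the tail root using a tail cuff and a sphygmomanometer with a crystal-microphone pulse pick-up. Dosing was intraperitoneal, and change from the pre-dose value was followed to 48 h.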"}, "[2]": {"system": "Rattus norvegicus", "experiment": "Change in heart rate after 6 hours of dosing was measured in conscious normotensive male rats at a dose of 5 mg/kg administered intraperitoneally in 5 rats", "format": "functional", "settings": "route intraperitoneal", "outline": "(§2)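 Heart rate was recorded electronically through the blood-pressure recorder during tail-cuff measurement in conscious normotensive male rats (250–300 g), restrained in Plexiglass tubes at 37 °C. Dosing was intraperitoneal, and change from the pre-dose rate was followed to 48 h.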"}, "[3]": {"system": "Rattus norvegicus", "experiment": "Change in blood pressure after 18 hours of dosing was measured in conscious normotensive male rats at a dose of 5 mg/kg administered intraperitoneally in 5 rats", "format": "functional", "settings": "route intraperitoneal", "outline": "as §1"}, "[4]": {"system": "Rattus norvegicus", "experiment": "Change in heart rate after 24 hours of dosing was measured in conscious normotensive male rats at a dose of 5 mg/kg administered intraperitoneally in 5 rats", "format": "functional", "settings": "route intraperitoneal", "outline": "as §2"}, "[5]": {"system": "Rattus norvegicus", "experiment": "Change in blood pressure after 48 hours of dosing was measured in conscious normotensive male rats at a dose of 5 mg/kg administered intraperitoneally in 5 rats", "format": "functional", "settings": "route intraperitoneal", "outline": "as §1"}, "[6]": {"experiment": "Ratio of performance time under the effect and corresponding control performance time", "format": "functional", "outline": "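Female mice (20–25 g), in groups of 10, were trained on a 3 cm rod at 15 rpm and tested 6 h after intraperitoneal dosing. The activity ratio is the group performance time under drug divided by the control group performance time.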"}, "[7]": {"system": "Rattus norvegicus", "experiment": "Change in heart rate after 12 hours of dosing was measured in conscious normotensive male rats at a dose of 5 mg/kg administered intraperitoneally in 5 rats", "format": "functional", "settings": "route intraperitoneal", "outline": "as §2"}, "[8]": {"system": "Rattus norvegicus", "experiment": "Change in blood pressure after 6 hours of dosing was measured in conscious normotensive male rats at a dose of 5 mg/kg administered intraperitoneally in 5 rats", "format": "functional", "settings": "route intraperitoneal", "outline": "as §1"}, "[9]": {"system": "Rattus norvegicus", "experiment": "Change in blood pressure after 24 hours of dosing was measured in conscious normotensive male rats at a dose of 5 mg/kg administered intraperitoneally in 5 rats", "format": "functional", "settings": "route intraperitoneal", "outline": "as §1"}, "[10]": {"system": "Mus musculus", "experiment": "Lack of depressant effect on the CNS as measured by the forced coordinated motor activity on mice was expressed as time elapsed from dosing required to obtain maximum hypotensive or antihypertensive effect", "format": "functional, Central nervous system"}, "[11]": {"system": "Rattus norvegicus", "experiment": "Change in heart rate after 18 hours of dosing was measured in conscious normotensive male rats at a dose of 5 mg/kg administered intraperitoneally in 5 rats", "format": "functional", "settings": "route intraperitoneal", "outline": "as §2"}, "[12]": {"system": "Rattus norvegicus", "experiment": "Change in blood pressure after 3 hours of dosing was measured in conscious normotensive male rats at a dose of 5 mg/kg administered intraperitoneally in 5 rats", "format": "functional", "settings": "route intraperitoneal", "outline": "as §1"}, "[13]": {"system": "Rattus norvegicus", "experiment": "Change in heart rate after 48 hours of dosing was measured in conscious normotensive male rats at a dose of 5 mg/kg administered intraperitoneally in 5 rats", "format": "functional", "settings": "route intraperitoneal", "outline": "as §2"}, "[14]": {"system": "Rattus norvegicus", "experiment": "Heart rate was measured prior to dosing in conscious normotensive male rats at a dose of 5 mg/kg administered intraperitoneally in 5 rats", "format": "functional", "settings": "route intraperitoneal", "outline": "as §2"}, "[15]": {"system": "Rattus norvegicus", "experiment": "Change in blood pressure after 12 hours of dosing was measured in conscious normotensive male rats at a dose of 5 mg/kg administered intraperitoneally in 5 rats", "format": "functional", "settings": "route intraperitoneal", "outline": "as §1"}, "[16]": {"system": "Rattus norvegicus", "experiment": "Change in heart rate after 3 hours of dosing was measured in conscious normotensive male rats at a dose of 5 mg/kg administered intraperitoneally in 5 rats", "format": "functional", "settings": "route intraperitoneal", "outline": "as §2"}, "[17]": {"species": "Mus musculus", "experiment": "Compound was evaluated for its lack of depresant effect on the CNS as measured by the forced coordinated motor activity on 10 mice", "format": "functional"}}, "data": [{"smiles": "COC(=O)[C@H]1[C@H]2C[C@@H]3c4[nH]c5cc(OC)ccc5c4CCN3C[C@H]2C[C@@H](OC(=O)c2cc(OC)c(OC)c(OC)c2)[C@@H]1OC", "note": "[RESERPINE]", "values": [{"measurement": "BP", "setting": "[1]", "value": 117, "unit": "mmHg"}, {"measurement": "Change in heart rate", "setting": "[2]", "value": -44}, {"measurement": "Change in BP", "setting": "[3]", "value": -10}, {"measurement": "Change in heart rate", "setting": "[4]", "value": -32}, {"measurement": "Change in BP", "setting": "[5]", "value": -7}, {"measurement": "Activity ratio", "setting": "[6]", "value": "< 0.08"}, {"measurement": "Change in heart rate", "setting": "[7]", "value": -40}, {"measurement": "Change in BP", "setting": "[8]", "value": -23}, {"measurement": "Change in BP", "setting": "[9]", "value": -12}, {"measurement": "Time", "setting": "[10]", "value": 6, "unit": "h"}, {"measurement": "Change in heart rate", "setting": "[11]", "value": -40}, {"measurement": "Change in BP", "setting": "[12]", "value": -18}, {"measurement": "Change in heart rate", "setting": "[13]", "value": -10}, {"measurement": "Heart rate", "setting": "[14]", "value": 364, "unit": "beats min-1"}, {"measurement": "Change in BP", "setting": "[15]", "value": -16}, {"measurement": "Change in heart rate", "setting": "[16]", "value": -34}, {"measurement": "Group performance time", "setting": "[17]", "value": 9, "unit": "s"}]}]}
